Rows were chosen to be rich in hits. Some 4.7% of all compounds tested hit in one or more screens of this group.
aSyn UTR inh: 5' untranslated region of α-synuclein, MLPCN primary screen; AID 1813; inhibition, % (tested at 7.5 µM); alpha-synuclein 5'UTR reporter, inhibitor activity; 0.82% of 300,000 active; in the data active = inhibition above about 60%;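 also: H4 neuroglioblastoma cells stably carrying SNCA 5'UTR luciferase fusion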
Mdm2-MdmX inh: inhibitors of human Mdm2/MdmX interaction; O15151+Q00987; SaOS-2 split-luciferase Mdm2/MdmX complementation, luminescence; inhibition, % at 8 µM; 3% of 330,000 active;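 active = inhibition of at least 50% at 8 µM in the primary screen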
Target sequence (O15151 whole entry, looked up): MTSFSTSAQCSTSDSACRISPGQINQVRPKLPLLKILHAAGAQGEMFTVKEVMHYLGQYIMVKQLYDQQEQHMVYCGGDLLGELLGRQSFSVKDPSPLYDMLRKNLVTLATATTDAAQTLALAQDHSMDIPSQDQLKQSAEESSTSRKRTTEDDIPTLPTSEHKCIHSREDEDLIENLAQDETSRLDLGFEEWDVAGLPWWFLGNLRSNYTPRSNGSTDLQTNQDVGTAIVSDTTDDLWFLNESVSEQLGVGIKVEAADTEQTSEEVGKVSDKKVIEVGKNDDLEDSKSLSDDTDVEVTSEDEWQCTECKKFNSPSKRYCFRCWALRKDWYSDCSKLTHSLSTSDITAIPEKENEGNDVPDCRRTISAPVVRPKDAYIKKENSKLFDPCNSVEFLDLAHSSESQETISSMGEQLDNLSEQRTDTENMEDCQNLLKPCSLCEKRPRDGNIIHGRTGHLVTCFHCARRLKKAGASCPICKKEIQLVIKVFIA
Target sequence (Q00987 whole entry, looked up): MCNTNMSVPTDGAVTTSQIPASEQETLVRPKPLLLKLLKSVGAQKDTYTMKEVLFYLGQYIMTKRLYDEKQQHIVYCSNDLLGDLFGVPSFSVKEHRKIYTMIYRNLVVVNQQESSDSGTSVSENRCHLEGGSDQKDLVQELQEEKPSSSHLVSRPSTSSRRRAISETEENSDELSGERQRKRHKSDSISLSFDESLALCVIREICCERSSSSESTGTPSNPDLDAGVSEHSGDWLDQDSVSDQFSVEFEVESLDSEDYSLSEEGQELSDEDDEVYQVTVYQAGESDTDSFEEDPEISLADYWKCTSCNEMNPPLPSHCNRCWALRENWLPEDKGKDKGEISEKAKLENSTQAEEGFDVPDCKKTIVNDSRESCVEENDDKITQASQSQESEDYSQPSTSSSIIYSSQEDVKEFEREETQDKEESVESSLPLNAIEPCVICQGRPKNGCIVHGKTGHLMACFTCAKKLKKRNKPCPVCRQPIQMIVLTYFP
IMP-1 inh: blocks Pseudomonas aeruginosa IMP-1 metallo-beta-lactamase; purified IMP-1, nitrocefin hydrolysis, epi-absorbance fluorescence; inhibition, % at 5.6 µM; 0.45% of 290,000 active; AID 1556;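 active = inhibition above the mean plus 3 SD of all compounds in the same screening run, cut at about 4.5% in these data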
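System: purified IMP-1; amount: IMP-1 0.2 nM before substrate addition; compound: single dose, 5.6 µM; times: 25 °C, 15 min preincubation, 25 min reaction; signal: Epi-absorbance via hydrolysed-nitrocefin quenching of white-plate fluorescence, 480/530 nm, EDTA stop; benchmarks: DMSO with and without IMP-1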
VIM-2 inh: blocks Pseudomonas aeruginosa VIM-2 metallo-beta-lactamase | purified VIM-2, nitrocefin hydrolysis, epi-absorbance fluorescence | inhibition, % at 5.6 µM | 0.89% of 290,000 active;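 active = inhibition above the mean of all tested compounds plus 3 SD, cutoff set per screening run, cut at about 7.5% in these data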;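 also: red hydrolysis product quenches plate fluorescence so inhibitors raise well fluorescence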
Jurkat NFkB inh: lowers PMA/ionomycin-induced NF-kB signal in Jurkat cells; AID 435003; inhibition, % at 4 µM; PMA/ionomycin-induced NF-kB luciferase reporter, luminescence; 0.53% of 330,000 active; in the data active = inhibition above about 50%
697 NFkB inh: lowers PMA/ionomycin-induced NF-kB signal in 697 B cells; 697 B-cell NF-kB luciferase reporter, 16 h; inhibition, % at 4 µM; 0.33% of 330,000 active; in the data active = inhibition above about 35%
Of the large screens only hits and unclear results are named; the others gave an inactive call.

COCCN1C(=O)N(c2cccc(C)c2)C(=O)C1CC(=O)Nc1ccc(OC)cc1 (stereo unspecified)	none
Cc1nc2cc(NC(=O)c3ccc([N+](=O)[O-])s3)ccc2s1	aSyn UTR inh 77
COc1ccc(-c2ccc(CCC(=O)O)n2CC(C)C)cc1	IMP-1 inh 7.1
CC1(c2ccc(OC(F)F)cc2)NC(=O)N(CC(=O)c2ccc3c(c2)OCO3)C1=O (stereo unspecified)	none (no result: IMP-1 inh, VIM-2 inh)
COC(=O)CSc1nnc(-c2ccco2)n1-c1ccc(C)cc1	IMP-1 inh 6.0
Cc1ccc(NC(=O)Cn2cncc2-c2ccc([N+](=O)[O-])cc2)cc1C	IMP-1 inh 11.9
Cc1cc(C(=O)N/N=C/c2ccc(C)o2)c2ccccc2n1	aSyn UTR inh 65
CC[C@@]1(C(=O)OC)N[C@H](CN(C)S(=O)(=O)c2ccc(C(C)(C)C)cc2)[C@@H]2C(=O)N(C)C(=O)[C@@H]21	none (no result: aSyn UTR inh, IMP-1 inh, VIM-2 inh)
Cc1ccc(OCC(=O)N/N=C\c2cn(Cc3ccccc3)c3ccccc23)cc1C	aSyn UTR inh 76.1
CCCc1cc(NCC2CCCO2)n2c(nc3ccccc32)c1C#N (stereo unspecified)	VIM-2 inh 8.7
CCN(CC)c1ccc(Nc2cc3n(c(=O)n2)CCc2cc(OC)c(OC)cc2-3)cc1	aSyn UTR inh 74
Clc1nc(-c2cccnc2)nc2scc(-c3ccccc3)c12	none
C/C(=N\NC(=O)c1ccccc1)c1c(C)[nH]n(-c2ccccc2)c1=O	none
O=C(C[C@@H]1C/C=C/CC[C@@H](Cc2ccc(F)cc2)C(=O)O[C@H](c2ccccc2)CNC1=O)NCCO	none (no result: aSyn UTR inh, IMP-1 inh, VIM-2 inh)
CC1(C)Cc2c(c(-c3ccco3)nc3sc4c(NCCCO)ncnc4c23)CO1	IMP-1 inh 9.3
Cc1ccccc1-n1c(-c2ccoc2C)n[nH]c1=S	VIM-2 inh 8.6
O=C(CN1CCN(c2ccccn2)CC1)Nc1ccc(OC(F)(F)F)cc1	IMP-1 inh 6.1
Cc1cc(C2=NNC(=NC3CC3)SC2)c(C)n1-c1ccccc1	aSyn UTR inh 95 (no result: Mdm2-MdmX inh, Jurkat NFkB inh, 697 NFkB inh)
COc1ccc2c(C)nc(Nc3nc(C)c(C)c(=O)[nH]3)nc2c1	aSyn UTR inh 102.5
Cc1cc(N2CCN(c3ccccn3)CC2)n2nc(C)nc2n1	VIM-2 inh 10
O=C(Nc1cccc(-c2ccc3nncn3n2)c1)C(F)(F)F	VIM-2 inh 8.0
S=C(N/N=C/c1ccc2ncccc2c1)Nc1ccccc1	aSyn UTR inh 108
S=c1[nH]nc(CCc2nc3ccccc3[nH]2)n1-c1cccc(Cl)c1	VIM-2 inh 7.7
COCCCNC(=O)C[C@H]1C[C@H](C(=O)N2CCOCC2)[C@@]2(CCC3CCCC3)c3[nH]c4cc(-c5ccco5)ccc4c3CCN2C1=O	none (no result: aSyn UTR inh, IMP-1 inh, VIM-2 inh, Jurkat NFkB inh)
Cc1ccccc1C(=O)N[C@H](C(=O)OCC(=O)NC1CC1)C(C)C	none (no result: aSyn UTR inh, IMP-1 inh, VIM-2 inh)
O=C(COc1coc(CN2CCCc3ccccc32)cc1=O)Nc1ccc([N+](=O)[O-])cc1	none (no result: IMP-1 inh, VIM-2 inh)
O=C(CCN1C(=O)c2ccccc2S1(=O)=O)Nc1ccc2c(c1)OCCO2	none
COc1ccc2c(c1)c(=O)oc1cc(OCC(=O)NC3CCCCC3)ccc12	none
Cc1cc(NCc2ccccn2)n2c(nc3ccccc32)c1C#N	VIM-2 inh 12 (no result: Mdm2-MdmX inh, Jurkat NFkB inh, 697 NFkB inh)
CCCS(=O)(=O)N1CCCC(C(=O)NCCCN2CCN(c3ccc(F)cc3)CC2)C1 (stereo unspecified)	IMP-1 inh 5.4
CCCc1ccc(-c2ccc(/C=C/C(=O)O)cc2)nc1	aSyn UTR inh 114.5 (no result: Mdm2-MdmX inh, Jurkat NFkB inh, 697 NFkB inh)
O=C(Nc1ccc(Cl)cc1)OCc1cn(-c2ccccc2)nn1	IMP-1 inh 7.5
Cc1cccc(-n2c(-c3ccoc3C)n[nH]c2=S)c1	VIM-2 inh 9.1
COc1ccc(CCNC(=O)COc2ccc(C)nc2[N+](=O)[O-])cc1	none
CCc1cc2c(=O)n(Cc3ccco3)c(SCC(=O)NC3CCS(=O)(=O)C3)nc2s1 (stereo unspecified)	none
CC(=O)Nc1c(O)nc(SCC(=O)Nc2c(C)cccc2C)[nH]c1=O	IMP-1 inh 7.3
CC1=C(C(N)=O)C(c2ccccc2[N+](=O)[O-])n2ncnc2N1 (stereo unspecified)	none
CCC1=NN2C(=N)/C(=C\c3ccc(OCCOc4ccc(NC(C)=O)cc4)cc3)C(=O)N=C2S1	VIM-2 inh 10.1
COc1cc(NC(C)=O)ccc1NC(=O)c1cc2ccccc2o1	none
O=C(NN=Cc1ccccc1C(=O)O)c1ccc(NS(=O)(=O)c2cccs2)cc1	none (no result: aSyn UTR inh, IMP-1 inh, VIM-2 inh)
O=C1OCC2=C1C(c1ccc(F)cc1)c1cc3c(cc1N2)OCO3 (stereo unspecified)	none (no result: aSyn UTR inh, Mdm2-MdmX inh, Jurkat NFkB inh, 697 NFkB inh)
O=C(O)C1CC(=O)N(CCc2ccc(F)cc2)C1 (stereo unspecified)	none
CN1CCN(c2nc(-c3ccccn3)nc3ccccc23)CC1	none
O=C(NC(=S)Nc1ccc(F)c(Cl)c1)C1CC1	none
O=C(CN1C(=O)/C(=C2\SC(=S)N(CCS(=O)(=O)O)C2=O)c2ccccc21)Nc1cccc(Br)c1	IMP-1 inh 13 (no result: Mdm2-MdmX inh, Jurkat NFkB inh, 697 NFkB inh)
CCOC(=O)c1cc(S(=O)(=O)N2CCN(C(=O)OCC)CC2)cn1C	none
Cc1cc(C)c2cc(C(=O)N3CCC(C(=O)c4ccc(F)cc4)CC3)[nH]c2c1	IMP-1 inh 4.5 (no result: aSyn UTR inh)
COc1ccccc1CCNC(=O)c1cccc(S(=O)(=O)N2CCc3ccccc3C2)c1	none (no result: aSyn UTR inh, IMP-1 inh, VIM-2 inh)
CCn1ncc(Br)c1C(=O)NC1CCCCCCC1	none
N#C/C(=C\c1cc2c(cc1Br)OCO2)C(=O)NCC1CCCO1 (stereo unspecified)	none
CN(CC(=O)Nc1ccc(Cl)cc1F)C1CCS(=O)(=O)C1 (stereo unspecified)	none (no result: aSyn UTR inh, IMP-1 inh, VIM-2 inh)
O=C(NC1CC2CCCC(C1)N2C(=O)Nc1ccc(F)cc1)c1ccccc1 (stereo unspecified)	none
O=C(CCl)Nc1cc(SCC(O)CO)cc([N+](=O)[O-])c1 (stereo unspecified)	aSyn UTR inh 110.0 (no result: Mdm2-MdmX inh, Jurkat NFkB inh, 697 NFkB inh)
CCCn1c(-c2ccc(F)cc2)n[nH]c1=S	VIM-2 inh 10
S=c1[nH]nc(CSCc2ccccc2Cl)n1C1CCCCC1	none (no result: Mdm2-MdmX inh, Jurkat NFkB inh, 697 NFkB inh)
CCOC(=O)c1nc2sc(C)c(C)c2c(=O)[nH]1	none
COc1cccc(CN(C)C(=O)c2ccc(Oc3ccccc3)cc2)c1OC	none
CCOC(=O)N1CCN(C(=O)/C=C/c2ccc(OC)cc2)CC1	none
Cc1nc2ccccc2c2oc(C(=O)N3CCCC(C)C3)cc12 (stereo unspecified)	VIM-2 inh 9.6
N#Cc1c(N)n(CCCN2CCOCC2)c2nc3ccccc3nc12	none (no result: aSyn UTR inh)
COc1cccc(Nc2nc3ccccc3n3cnnc23)c1	VIM-2 inh 7.8
CCC(C(=O)Nc1ccon1)c1ccccc1 (stereo unspecified)	none
C/C(=N\NC(=O)c1ccc(C)cc1)c1c(C)[nH]n(-c2ccccc2)c1=O	aSyn UTR inh 67
O=C1N[C@H]2CC=C[C@H]2Nc2ccccc21	none (no result: aSyn UTR inh, IMP-1 inh, VIM-2 inh, Jurkat NFkB inh)
Cc1ccc(NC2=C(Cl)C(=O)c3ccccc3C2=O)cc1	aSyn UTR inh inconclusive (no result: Mdm2-MdmX inh, Jurkat NFkB inh, 697 NFkB inh)
